# Measurements from different studies.
# Protocols differ between the studies behind these lines.
# FGFR3: Fibroblast growth factor receptor 3 (FGFR3, Homo sapiens, UniProt P22607)
# FGFR3 G697C: Fibroblast growth factor receptor 3 (FGFR3, Homo sapiens, UniProt P22607, G697C)
SMILES,target,read-out,mode,method,concentration,quantity,value
CNCc1ccc(-c2cc(-c3nc(-c4ccc(S(=O)(=O)C(C)C)cc4)cnc3N)on2)cc1,FGFR3,enzyme activity,inhibitor,,0.4 µM,inhibition,0%
CSc1nc(C)c(-c2ccnc(Nc3ccc(N4CCOCC4)cc3)c2)[nH]1,FGFR3,cell-free assay,inhibitor,,10 µM,inhibition,70.4%
CS(=O)(=O)Nc1cccc(-c2csc(NC(=O)CSc3nc4nccnc4c(=O)n3CCc3ccccc3)n2)c1,FGFR3,enzyme activity,inhibitor,,10 µM,inhibition,-15%
C[C@H]1CCN(c2nccc(-c3cnn4ncccc34)n2)C1,FGFR3 G697C,binding,,,1 µM,remaining binding,83%
COc1cc(-c2cn(C3CCc4c(F)cccc4N(CC(F)(F)F)C3=O)nn2)ccc1-n1cnc(C)c1 (centres unmarked),FGFR3,cell-free assay,,competition with immobilised ligand,1 µM,remaining binding,100%
Cc1ccc(C(=O)Nc2ccc(CN3CCN(C)CC3)c(C(F)(F)F)c2)cc1C#Cc1cnc2cccnn12,FGFR3 G697C,cell-free assay,,,23.5 nM,remaining signal,63%
CN(CCCC(F)(F)F)c1nccc(-c2cnn3ncccc23)n1,FGFR3 G697C,binding,,,1 µM,remaining binding,86%
Cc1ccc(C(=O)NCc2ccsc2)cc1C#Cc1cn(C(C)C)c2ncnc(N)c12,FGFR3,enzyme activity,inhibitor,,1 µM,activity vs control,33%
CNc1cccc2cc(C(=O)Nc3ccc(C(=O)O)cc3)c(=O)[nH]c12,FGFR3,enzyme activity,inhibitor,,10 µM,inhibition,-1.1%
N#CCCc1ccc2c(c1)-c1[nH]c3ccc([N+](=O)[O-])cc3c1CC(=O)N2,FGFR3,cell-free assay,,,0.5 µM,remaining signal,90.3%
O=C(Nc1cnn(-c2csc(C(=O)NC3COC3)c2)c1)Nc1ccccc1Cl,FGFR3,enzyme activity,inhibitor,,5 µM,remaining activity,97.8%
CC/C(=N\NC(=O)NCc1cccc(O)c1)c1ccc(O)c(C)c1O,"Fibroblast growth factor receptor 3 (FGFR3, Homo sapiens, UniProt P22607, K650M)",enzyme activity,inhibitor,,0.1 µM,inhibition,4.2%
CCN(CC)c1ccc(C2=NNC(=O)CC2C)cc1[N+](=O)[O-] (centres unmarked),FGFR3,enzyme activity,inhibitor,,10 µM,remaining activity,93%
CCCS(=O)(=O)Nc1ccc(F)c(C(=O)c2c[nH]c3ncc(-c4ccc(Cl)cc4)cc23)c1F,FGFR3,enzyme activity,inhibitor,,1 µM,inhibition,< 10%
CC(C)(C)c1nc(-c2cccc(NS(=O)(=O)c3c(F)cccc3F)c2F)c(-c2ccnc(N)n2)s1,FGFR3,enzyme activity,inhibitor,radiometric,1 µM,remaining activity,118%
CN(c1nccc(-c2cnn3ncccc23)n1)C1CC1,FGFR3 G697C,binding,,,1 µM,remaining binding,100%
CCCCN(CCCC)C(=O)CN1C[C@H](c2cc(OC)c3c(c2)OCO3)[C@@H](C(=O)O)[C@@H]1CC(C)(C)CCC,FGFR3,cell-free assay,,competition with immobilised ligand,1 µM,remaining binding,100%
COc1cc(Cl)c(C(=O)N[C@@H](CN[C@H]2CC[C@@H](N)CC2)Cc2ccc(C#N)cc2)cc1-c1ccc(CN[C@H](C)c2ccc(C)cc2)o1,FGFR3,enzyme activity,inhibitor,,1 µM,remaining activity,85%
O=C1Nc2ccc(Cl)cc2C1=Cc1cc(Cl)c(O)c(Cl)c1,FGFR3,cell-free assay,,,0.5 µM,remaining signal,94%
CNC(=O)Nc1ccc2c(c1)[C@@]1(CC2)OC(=O)N(CC(=O)N(Cc2ccc(F)cc2)[C@@H](C)C(F)(F)F)C1=O,FGFR3,cell-free assay,,competition with immobilised ligand,1 µM,remaining binding,92%
Nc1ncnc2occ(-c3ccc(NC(=O)Nc4cc(C(F)(F)F)ccc4F)cc3)c12,FGFR3,cell-free assay,,,20 µM,remaining signal,0.75%
COc1cc2ncnc(Nc3ccc(Oc4ccccc4)cc3C)c2cc1OC,FGFR3,enzyme activity,inhibitor,,1 µM,inhibition,5%
CN(C)c1nccc(-c2cnc3ncccn23)n1,FGFR3,binding,,,1 µM,remaining binding,100%
Cc1c(NC(=O)c2cc(C(N)=O)nc3cc(F)ccc23)c(C(F)(F)F)nn1Cc1ccc(C(C)(C)C)cc1,FGFR3,cell-free assay,,competition with immobilised ligand,1 µM,remaining binding,92%
CCN(CC)CCNC(=O)c1c(C)[nH]c(/C=C2\C(=O)Nc3ccc(F)cc32)c1C,FGFR3,enzyme activity,inhibitor,,0.3 µM,inhibition,61%
C[C@@]1(Cc2ccc(C#N)cc2)C(=O)N(c2cc(Cl)cc(Cl)c2)c2ncc(C(=O)NC3(c4nc(C5CCC5)no4)CC3)n21,FGFR3 G697C,cell-free assay,,competition with immobilised ligand,1 µM,remaining binding,100%
N[C@H]1CCN(c2nccc(-c3cnn4ncccc34)n2)C1,FGFR3 G697C,binding,,,1 µM,remaining binding,100%
Nc1nc(Nc2ccc(S(N)(=O)=O)cc2)nn1C(=O)c1c(F)cccc1F,FGFR3,cell-free assay,,,0.5 µM,remaining signal,46.4%
COc1cc2ncnc(Nc3ccc(Oc4ccccc4)c(C)c3C)c2cc1OC,FGFR3,enzyme activity,inhibitor,,1 µM,inhibition,-2%
O=C(O)[C@@H]1[C@@H](Cn2nnc3ccccc3c2=O)CC[C@H]1C(=O)c1ccc(OCCC2CCOCC2)cc1,FGFR3 G697C,cell-free assay,,competition with immobilised ligand,1 µM,remaining binding,92%
COc1ccnn2ncc(-c3ccnc(N(C)C)n3)c12,FGFR3 G697C,binding,,,1 µM,remaining binding,100%
CC(C)CC(=O)N1CCc2nc(-c3ccc(Br)cc3)nc(N(C)Cc3ccccc3)c2C1,FGFR3,cell-free assay,,competition with immobilised ligand,0.1 µM,remaining binding,100%
CCCOc1ccc(OC)c(F)c1C(=O)c1ccc(C(=O)N[C@@H]2CNC[C@H]2NC(=O)c2ccc3[nH]ncc3c2)cc1,FGFR3,enzyme activity,inhibitor,,10 µM,remaining activity,47%
C[C@@H]1CN(c2cc(-c3n[nH]c4ccc(OC5(C)CC5)cc34)ncn2)C[C@H](C)O1,FGFR3 G697C,cell-free assay,,competition with immobilised ligand,0.1 µM,remaining binding,86%
Cc1ccc(Nc2nccc(N(C)c3ccc4c(C)n(C)nc4c3)n2)cc1S(N)(=O)=O,FGFR3,enzyme activity,inhibitor,,10 µM,inhibition,99%
